Laboratory results: ChEMBL document CHEMBL1125923, “New dibenzothiadiazepine derivatives with antidepressant activities” (J Med Chem, 1991)

How the values were obtained:
Mus musculus [1] = assay: Rectal temperature of mice treated with compound in apomorphine (16 mg/kg injected sc 30 min before temp. recording) after its oral administration at 400 mg/kg, 0.5 hr before rectal temperature measurement; type: functional
Method in brief: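 Screening in male Swiss albino mice (20–22 g): 400 mg/kg compound orally; apomorphine 16 mg/kg sc 30 min before recording. Rectal temperature read at 0.5, 2, 4 h after dosing; value reported at time of peak activity (generally 0.5 h). Groups of 8–20 mice; standard errors 1–3% of mean.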

[2] = Dose of compound required in mg/kg to induce lethality in 50% of mice after 14 days; type: ADME, organism-based; details: mouse, in vivo
Method in brief: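 Male Swiss albino mice, 20–22 g, dosed orally; deaths followed for up to 2 weeks (14 days) after administration. Groups of 8–20 mice.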

Mus musculus [3] = species: Mus musculus; assay: Dose of compound required to reduce apomorphine-induced hypothermia by 50% in mice by hypothermia (Apo 16)test; type: functional
Method in brief: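 Male Swiss albino mice, 20–22 g; apomorphine 16 mg/kg sc 30 min before rectal temperature recording. Compound given orally, tested at time of peak activity (0.5–2 h). […] Groups of 8–20 mice.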

Mus musculus [4] = assay: Dose required to reduce reserpine induced hypothermia was measured after sc administration of reserpine at 2.5 mg/kg, 18 hr before the rectal-temperature recording in mice; type: functional; parameters: unit: mg/kg; details: reserpine 2.5 mg/kg sc; route oral
Method in brief: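 Male Swiss albino mice, 20–22 g; reserpine 2.5 mg/kg sc 18 h before rectal temperature recording. Compound given orally at time of peak activity, generally 0.5 h before recording. Groups of 8–20 mice.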

Mus musculus [5] = assay: Compound was evaluated after 24 hr for physostigmine induced lethality upon oral administration 60 min before intraperitoneal injection of physostigmine (0.9 mg/kg) in mice at 200 mg/kg; type: ADME, organism-based; parameters: dose 200 mg/kg, route oral; details: in vivo
Method in brief: (§1)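 Male Swiss albino mice, 20–22 g; compound given orally 60 min before physostigmine 0.9 mg/kg ip. Lethality scored 24 h after physostigmine injection and expressed as % of group dying. Groups of 8–20 mice; significance vs vehicle by χ2.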

Mus musculus [6] = assay: Compound was evaluated after 24 hr for physostigmine induced lethality upon oral administration 60 min before intraperitoneal injection of physostigmine (0.9 mg/kg) in mice at 400 mg/kg; type: ADME, organism-based; parameters: dose 400 mg/kg, route oral; details: in vivo; method in brief: as §1
Mus musculus [7] = assay: Compound was evaluated after 24 hr for physostigmine induced lethality upon oral administration 60 min before intraperitoneal injection of physostigmine (0.9 mg/kg) in mice at 600 mg/kg; type: ADME, organism-based; parameters: dose 600 mg/kg, route oral; details: in vivo; method in brief: as §1
Mus musculus [8] = assay: Compound was evaluated after 24 hr for physostigmine induced lethality upon oral administration 60 min before intraperitoneal injection of physostigmine (0.9 mg/kg) in mice at 25 mg/kg; type: ADME, organism-based; parameters: dose 25 mg/kg, route oral; details: in vivo; method in brief: as §1

Compound Cc1cc2c(cc1Cl)N(C(=O)CN1CCN(c3ncccn3)CC1)c1ccccc1N(C)S2(=O)=O has a Rectal temperature (Mus musculus [1]) of 32.7 °C.
In the case of CN1c2ccccc2N(C(=O)CNC(C)(C)C)c2ccccc2S1(=O)=O, the Rectal temperature (Mus musculus [1]) is reported as 32.2 °C.
Compound CN(C)CCC(=O)N1c2ccccc2N(C)S(=O)(=O)c2ccccc21 has an LD50 at 336 h [2] of 521 mg/kg, an ED50 (Mus musculus [3]) of 23.1 mg/kg and a Rectal temperature (Mus musculus [1]) of 36.5 °C. For the same compound, the Min effective dose (Mus musculus [4]) was >100.
With CN(C)CCN1c2ccccc2N(C)S(=O)(=O)c2ccccc21 the LD50 at 336 h [2] was 468 mg/kg, the ED50 (Mus musculus [3]) was > 100 mg/kg and the Min effective dose (Mus musculus [4]) was 100.
CN1c2ccccc2N(C(=O)CN2CCCC2)c2ccccc2S1(=O)=O showed a Rectal temperature (Mus musculus [1]) of 34.2 °C.
For CCN1c2ccccc2N(C(=O)CN(C)C)c2ccccc2S1(=O)=O, the Rectal temperature (Mus musculus [1]) was 35.1 °C.
In the case of Cc1cc2c(cc1Cl)N(C(=O)CN1CCN(c3ccccc3)CC1)c1ccccc1N(C)S2(=O)=O, the Rectal temperature (Mus musculus [1]) is reported as 34.5 °C.
Cc1cc2c(cc1Cl)N(C(=O)CN1CCN(CCO)CC1)c1ccccc1N(C)S2(=O)=O gave a Rectal temperature (Mus musculus [1]) of 34.1 °C.
With CC1CCN(CC(=O)N2c3ccccc3N(C)S(=O)(=O)c3ccccc32)CC1 the Rectal temperature (Mus musculus [1]) was 33.2 °C.
With CN(C)CCCN1c2ccccc2N(C)S(=O)(=O)c2ccccc21 the LD50 at 336 h [2] was 655 mg/kg, the ED50 (Mus musculus [3]) was 4.9 mg/kg and the Min effective dose (Mus musculus [4]) was >100.
CCCN1c2ccccc2N(C(=O)CN(C)C)c2ccccc2S1(=O)=O showed a Rectal temperature (Mus musculus [1]) of 35.8 °C.
With CN(C)CC(=O)N1c2cc(Cl)ccc2N(C)S(=O)(=O)c2ccccc21 the ED50 (Mus musculus [3]) was 50.6 mg/kg, the Rectal temperature (Mus musculus [1]) was 37.4 °C and the Min effective dose (Mus musculus [4]) was >100.
CN1c2ccccc2N(C(=O)CN2CCOCC2)c2ccccc2S1(=O)=O showed a Rectal temperature (Mus musculus [1]) of 33.9 °C.
Work on Cc1ccc2c(c1)N(C(=O)CN(C)C)c1ccccc1S(=O)(=O)N2C yielded an LD50 at 336 h [2] of 1730 mg/kg, an ED50 (Mus musculus [3]) of 14.4 mg/kg and a Rectal temperature (Mus musculus [1]) of 38.8 °C. For the same compound, the Min effective dose (Mus musculus [4]) was 100.
In the case of CCN(CC)CC(=O)N1c2ccccc2N(C)S(=O)(=O)c2ccccc21, the LD50 at 336 h [2] is reported as > 2000 mg/kg, the ED50 (Mus musculus [3]) is reported as 23 mg/kg and the Rectal temperature (Mus musculus [1]) is reported as 37.4 °C. For the same compound, the Min effective dose (Mus musculus [4]) was >100.
With CN(C)CC(=O)N1c2ccccc2N(C)S(=O)(=O)c2cc(Cl)ccc21 the ED50 (Mus musculus [3]) was 54.5 mg/kg, the Rectal temperature (Mus musculus [1]) was 37.7 °C and the Min effective dose (Mus musculus [4]) was >100.
CNCC(=O)N1c2ccccc2N(C)S(=O)(=O)c2ccccc21 showed an LD50 at 336 h [2] of 789 mg/kg, an ED50 (Mus musculus [3]) of 12 mg/kg and a Rectal temperature (Mus musculus [1]) of 38.2 °C. For the same compound, the Min effective dose (Mus musculus [4]) was 100.
CN1c2ccccc2N(C(=O)CN)c2ccccc2S1(=O)=O gave a Rectal temperature (Mus musculus [1]) of 36.1 °C.
Cc1ccc2c(c1)N(C(=O)CN(C)C)c1ccccc1N(C)S2(=O)=O gave a Rectal temperature (Mus musculus [1]) of 35.2 °C.
CN(C)CC(=O)N1c2ccccc2N(C)S(=O)(=O)c2ccc(Cl)cc21 showed a Rectal temperature (Mus musculus [1]) of 35.4 °C.
In the case of CN1c2ccccc2N(C(N)=O)c2ccccc2S1(=O)=O, the Rectal temperature (Mus musculus [1]) is reported as 33.8 °C.
Work on CC(C)NCC(=O)N1c2ccccc2N(C)S(=O)(=O)c2ccccc21 yielded a Rectal temperature (Mus musculus [1]) of 34.1 °C.
Compound CN1CCN(CC(=O)N2c3ccccc3N(C)S(=O)(=O)c3ccccc32)CC1 has a Rectal temperature (Mus musculus [1]) of 34.4 °C.
In the case of CN(C)CC(=O)N1c2ccccc2N(C)S(=O)(=O)c2ccc(C(F)(F)F)cc21, the Rectal temperature (Mus musculus [1]) is reported as 34.8 °C.
CN1c2ccccc2N(C(=O)CN2CCN(CCO)CC2)c2ccccc2S1(=O)=O showed a Rectal temperature (Mus musculus [1]) of 34.4 °C.
For CN(C)C(=O)N1c2ccccc2N(C)S(=O)(=O)c2ccccc21, the Rectal temperature (Mus musculus [1]) was 33.7 °C.
For Cc1cc2c(cc1Cl)N(C(=O)CN1CCN(C)CC1)c1ccccc1N(C)S2(=O)=O, the Rectal temperature (Mus musculus [1]) was 32.5 °C.
Work on COc1ccc2c(c1)N(C(=O)CN(C)C)c1ccccc1N(C)S2(=O)=O yielded a Rectal temperature (Mus musculus [1]) of 33.6 °C.
With CN(C)CC(=O)N1c2ccccc2N(C)S(=O)(=O)c2ccccc21 the LD50 at 336 h [2] was 1920 mg/kg, the Lethality (Mus musculus [5]) was 95% and the Lethality (Mus musculus [6]) was 95%. For the same compound, the Lethality (Mus musculus [7]) was 90%, the Rectal temperature (Mus musculus [1]) was 38.7 °C and the Min effective dose (Mus musculus [4]) was 25.
Cc1cc2c(cc1Cl)N(C(=O)CNC(C)C)c1ccccc1N(C)S2(=O)=O gave a Rectal temperature (Mus musculus [1]) of 33.1 °C.
With Cc1cc2c(cc1Cl)N(C(=O)CN(C)C)c1ccccc1N(C)S2(=O)=O the Rectal temperature (Mus musculus [1]) was 35.8 °C.
CN(C)CC(=O)N1c2ccc(Cl)cc2N(C)S(=O)(=O)c2ccccc21 showed an LD50 at 336 h [2] of 1420 mg/kg, an ED50 (Mus musculus [3]) of 23.5 mg/kg and a Rectal temperature (Mus musculus [1]) of 39.5 °C. For the same compound, the Min effective dose (Mus musculus [4]) was >100.
With CN(C)CCC=C1c2ccccc2CCc2ccccc21 [AMITRIPTYLINE] the Lethality (Mus musculus [8]) was 37%.
CN(C)CCCN1c2ccccc2CCc2ccccc21 [IMIPRAMINE] showed an ED50 (Mus musculus [3]) of 3.7 mg/kg and a Min effective dose (Mus musculus [4]) of 4.
